The target of one assay is Mu-type opioid receptor (Homo sapiens, UniProt P35372). Put plainly: Binding affinity towards human mu-opioid receptors in CHO (Chinese hamster ovary) cell lines. Type of assay: cell-based. The gist of the method:
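CHO cells stably expressing hMOR grown in serum-free suspension culture; membranes made by hypotonic lysis in 10 mM potassium phosphate pH 7.2 with 3 mM MgCl2. Binding run in triplicate at 10 µg/mL protein with 0.4-0.5 nM radioligand for 60 min at 30 °C. Nonspecific binding defined with 10 µM naloxone; filtration and scintillation counting. Duplicate concentration-response curves, n = 3-5 for potent compounds.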

For assay [1], the target named is T1, Neuromedin-K receptor (Homo sapiens, UniProt P29371).
T1 sequence (P29371 whole entry): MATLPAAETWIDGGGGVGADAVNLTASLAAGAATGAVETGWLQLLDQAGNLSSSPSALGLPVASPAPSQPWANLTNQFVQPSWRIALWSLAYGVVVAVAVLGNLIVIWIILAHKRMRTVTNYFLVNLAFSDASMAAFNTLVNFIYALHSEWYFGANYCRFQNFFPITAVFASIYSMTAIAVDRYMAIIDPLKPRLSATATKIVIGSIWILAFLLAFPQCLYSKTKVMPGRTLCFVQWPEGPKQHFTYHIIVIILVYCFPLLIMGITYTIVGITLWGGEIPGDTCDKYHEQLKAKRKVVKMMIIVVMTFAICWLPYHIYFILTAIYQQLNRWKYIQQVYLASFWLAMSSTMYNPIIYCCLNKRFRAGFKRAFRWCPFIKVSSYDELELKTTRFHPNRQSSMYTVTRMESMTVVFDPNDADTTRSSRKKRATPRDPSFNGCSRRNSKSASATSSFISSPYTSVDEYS
Put plainly: Displacement of [125 I]-[MePhe]-NKB binding to hNK-3-CHO (Chinese hamster ovary) membranes. The gist of the method: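 hNK-3-CHO crude membranes (~15 µg protein) were incubated with 0.15 nM [125I]-[MePhe7]-NKB in 50 mM Tris pH 7.4, 4 mM MnCl2, 1 µM phosphoramidon, 0.1% ovalbumin for 90 min at 25 °C. Filtered through BSA-presoaked GF/C, then scintillation counted. Nonspecific binding defined with 0.5 µM cold [MePhe7]-NKB. Ki from IC50 by Cheng-Prusoff; duplicates, n = 3-5.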

Assay [2] concerns the target T2, Substance-K receptor (Homo sapiens, UniProt P21452).
T2 sequence (P21452 whole entry): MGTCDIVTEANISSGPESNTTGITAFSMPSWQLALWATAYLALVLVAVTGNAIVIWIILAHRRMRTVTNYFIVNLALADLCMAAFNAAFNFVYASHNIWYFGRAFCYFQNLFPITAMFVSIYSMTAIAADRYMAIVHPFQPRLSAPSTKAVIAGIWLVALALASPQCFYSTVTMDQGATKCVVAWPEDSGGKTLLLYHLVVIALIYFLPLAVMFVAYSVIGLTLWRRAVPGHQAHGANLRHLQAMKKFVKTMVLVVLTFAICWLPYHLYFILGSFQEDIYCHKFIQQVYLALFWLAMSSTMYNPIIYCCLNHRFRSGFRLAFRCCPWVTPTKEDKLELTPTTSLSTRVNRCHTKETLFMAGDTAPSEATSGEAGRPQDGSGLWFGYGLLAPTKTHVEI
Put plainly: Displacement of [125 I]-NKA binding to tachykinin receptor 2 in CHO membranes. In kind it is cell membranes. In a few lines:
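hNK-2-CHO crude membranes (~10 µg protein) were incubated with 0.15 nM [125I]-NKA for 90 min at 25 °C in Tris pH 7.4 buffer containing MnCl2, phosphoramidon and ovalbumin. Filtered through GF/C soaked in 0.1% PEI. Nonspecific binding defined with 0.5 µM cold NKA. Ki from IC50 by Cheng-Prusoff; duplicate curves, n = 3-5.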

Assay [3] can be described thus: Selectivity ratio (hNK-2/hNK-3) of the compound.
Assay [4] addresses T1, Neuromedin-K receptor. Put plainly: (§1) Cellular functional antagonistic activity against NKB-induced [Ca2+] mobilization in HEK cells stably expressing the hNK-3 receptor. Type of assay: cell-based, HEK293. Particulars: read-out: pA2 (converted).
Assay [5] concerns the target T3, Substance-K receptor (Homo sapiens) (UniProt P21452).
T3 sequence (whole entry): T2 sequence (P21452 whole entry)
Put plainly: Cellular functional antagonistic activity against NKA-induced [Ca2+] mobilization in HEK cells stably expressing the tachykinin receptor 2. The conditions noted are these: HEK293.

The target in assay [6] is T4, Neuromedin-K receptor (Homo sapiens) (UniProt P29371).
T4 sequence (whole entry): T1 sequence (P29371 whole entry)
Described as §1. In kind it is cell-based. The conditions noted are these: HEK293.

Assay [7] deals with T2, Substance-K receptor. As to the kind of experiment: Cellular functional antagonistic activity against NKA-induced [Ca2+] mobilization in HEK cells stably expressing the tachykinin receptor 2. The conditions noted are these: read-out: pA2 (converted).

Mu-type opioid receptor, sequence (P35372 whole entry): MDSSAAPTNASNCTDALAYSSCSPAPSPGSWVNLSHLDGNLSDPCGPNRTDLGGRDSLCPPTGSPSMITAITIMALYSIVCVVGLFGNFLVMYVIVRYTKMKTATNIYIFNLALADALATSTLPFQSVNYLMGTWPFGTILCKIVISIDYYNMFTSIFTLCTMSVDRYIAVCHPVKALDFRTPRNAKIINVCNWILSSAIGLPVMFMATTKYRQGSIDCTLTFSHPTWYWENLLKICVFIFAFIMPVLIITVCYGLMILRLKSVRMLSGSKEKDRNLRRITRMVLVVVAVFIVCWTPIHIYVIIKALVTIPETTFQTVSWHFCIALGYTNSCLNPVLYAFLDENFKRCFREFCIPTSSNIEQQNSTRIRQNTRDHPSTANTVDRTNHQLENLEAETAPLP

Usually Ki stands for the dissociation constant of the complex between target and ligand, obtained from inhibition or displacement. High values mean weaker binding, low ones tighter binding. For `CC(C)C(=O)N1CCN(Cc2c(-c3ccccc3)nc3ccccc3c2C(=O)N[C@@H](C)C2CCCCC2)CC1`, the inhibition constant Ki was more than 2500 nM at Mu-type opioid receptor, 1.4 nM at Neuromedin-K receptor [1] and 1.2 nM on Substance-K receptor [2]. Moreover, the Ratio in assay [3] worked out at 0.9.

For the compound `CC(C)[C@H](NC(=O)c1c(CN2CCN(C(C)C)CC2)c(-c2ccccc2)nc2ccccc12)c1ccccc1`, the inhibition constant (Ki) turned out to be 120 nM on Mu-type opioid receptor, 1.2 nM on Neuromedin-K receptor [1] and 1.5 nM at Substance-K receptor [2]. In addition, in assay [3], the Ratio worked out at 1.2.

In the case of `CC(C)[C@H](NC(=O)c1c(CN(C)C)c(-c2ccccc2)nc2ccccc12)c1ccccc1`, the Ki was more than 2500 nM on Mu-type opioid receptor and 51.6 nM on Substance-K receptor [2]. For the same compound, the Ratio in assay [3] amounted to 16.

Take `C[C@H](NC(=O)c1c(CN2CCC(N3CCOCC3)CC2)c(-c2ccccc2)nc2ccccc12)C1CCCCC1`: the inhibition constant (Ki) on Mu-type opioid receptor was more than 2500 nM; on Neuromedin-K receptor [1] it was 0.8 nM; on Substance-K receptor [2], 0.8 nM. Besides, the Ratio in assay [3] came to 1.

`CC[C@H](NC(=O)c1c(O)c(-c2ccccc2)nc2ccccc12)c1ccccc1` [TALNETANT] yielded a Ki at Mu-type opioid receptor of 1860 nM.

In the case of `CC[C@H](NC(=O)c1c(CN2CCNCC2)c(-c2ccccc2)nc2ccccc12)c1ccccc1`, the inhibition constant Ki was found to be 203 nM at Mu-type opioid receptor, 4.7 nM at Neuromedin-K receptor [1] and 22.2 nM on Substance-K receptor [2]. Also, in assay [3], the Ratio worked out at 4.7.

Regarding `CC(C)N1CCN(Cc2c(-c3ccccc3)nc3ccccc3c2C(=O)N[C@@H](C)C2CCCCC2)CC1`, the Ki was 195 nM on Mu-type opioid receptor, 1.9 nM on Neuromedin-K receptor [1] and 0.7 nM on Substance-K receptor [2]. For the same compound, the Ratio in assay [3] was 0.4.

In the case of `CC[C@H](NC(=O)c1c(CN(C)C)c(-c2ccccc2)nc2ccccc12)c1ccccc1`, the inhibition constant (Ki) at Mu-type opioid receptor worked out at 1680 nM; at Neuromedin-K receptor [1], 2.2 nM; at Substance-K receptor [2], 172 nM. The Ratio in assay [3] came to 78.

`C[C@H](NC(=O)c1c(CN2CCNCC2)c(-c2ccccc2)nc2ccccc12)C1CCCCC1`: the Ki on Mu-type opioid receptor was 172 nM; at Neuromedin-K receptor [1], 3.4 nM; at Substance-K receptor [2] it was 2.4 nM. For the same compound, the Ratio in assay [3] worked out at 0.7.

With `C[C@H](NC(=O)c1c(CN2CCC(N)CC2)c(-c2ccccc2)nc2ccccc12)C1CCCCC1`, the figures for the inhibition constant (Ki) on Mu-type opioid receptor, on Neuromedin-K receptor [1] and at Substance-K receptor [2] were 1780 nM, 31.2 nM and 33 nM, respectively. Besides, the Ratio in assay [3] stood at 1.1.

Regarding `CC[C@H](NC(=O)c1c(CN2CCN(C3CCCCC3)CC2)c(-c2ccccc2)nc2ccccc12)c1ccccc1`, the figures for the Ki on Mu-type opioid receptor, at Neuromedin-K receptor [1] and at Substance-K receptor [2] were 15.8 nM, 1.2 nM and 1.6 nM, respectively. Besides, the Ratio in assay [3] turned out to be 1.3.

As to `C[C@H](NC(=O)c1c(CN2CCC(N3CCCCC3)CC2)c(-c2ccccc2)nc2ccccc12)C(C)(C)C`, the inhibitory constant (Ki) at Mu-type opioid receptor is not below 2000 nM; at Neuromedin-K receptor [1], 193 nM; on Substance-K receptor [2] it was 1 nM. In addition, the Ratio in assay [3] was found to be 0.005.

Compound `CC[C@H](NC(=O)c1c(CN2CCN(C(C)C)CC2)c(-c2ccccc2)nc2ccccc12)c1ccccc1` gave a Ki on Mu-type opioid receptor of 98.6 nM. Besides, the Ratio in assay [3] was 3.1.

Regarding `C[C@H](NC(=O)c1c(CN2CCC(N3CCCCC3)CC2)c(-c2ccccc2)nc2ccccc12)C1CCCCC1`, the inhibition constant (Ki) turned out to be 1320 nM at Mu-type opioid receptor, 1.7 nM on Neuromedin-K receptor [1] and 0.6 nM on Substance-K receptor [2]. The Kb at Neuromedin-K receptor [4] is 2 nM; in assay [5], 9.9 nM; in assay [6], 2.6 nM; on Substance-K receptor [7], 10 nM. In addition, the Ratio in assay [3] worked out at 0.3.

`CC[C@H](NC(=O)c1c(CN2CCC(N3CCCCC3)CC2)c(-c2ccccc2)nc2ccccc12)c1ccccc1`: the Ki at Mu-type opioid receptor amounted to 919 nM; at Neuromedin-K receptor [1], 1.5 nM; on Substance-K receptor [2], 4.6 nM. For the same compound, in assay [3], the Ratio was 3.1.

Take `C[C@H](NC(=O)c1c(CN2CCOCC2)c(-c2ccccc2)nc2ccccc12)C1CCCCC1`: the Ki on Mu-type opioid receptor was more than 2500 nM; on Neuromedin-K receptor [1] it was 4.6 nM; on Substance-K receptor [2], 6.1 nM. For the same compound, the Ratio in assay [3] is 1.3.

Take `CC[C@H](NC(=O)c1c(CN2CCCCC2)c(-c2ccccc2)nc2ccccc12)c1ccccc1`: the Ki was more than 2500 nM at Mu-type opioid receptor, 7 nM at Neuromedin-K receptor [1] and 276 nM at Substance-K receptor [2]. In addition, the Ratio in assay [3] worked out at 39.

Regarding `CCC(CC)NC(=O)c1c(CN2CCN(C(C)C)CC2)c(-c2ccccc2)nc2ccccc12`, the inhibitory constant (Ki) on Neuromedin-K receptor [1] worked out at 1210 nM; on Substance-K receptor [2], 18.5 nM. The Ratio in assay [3] was 0.015.

As for `CC(C)N1CCN(Cc2c(-c3ccccc3)nc3ccccc3c2C(=O)NC2CCCCC2)CC1`, the Ki came to 226 nM on Mu-type opioid receptor, 1250 nM at Neuromedin-K receptor [1] and 4.2 nM on Substance-K receptor [2]. In addition, in assay [3], the Ratio worked out at 0.003.

Turning to `CC(C)NC(=O)c1c(CN2CCN(C(C)C)CC2)c(-c2ccccc2)nc2ccccc12`, the inhibitory constant (Ki) at Neuromedin-K receptor [1] was more than 12000 nM; on Substance-K receptor [2], 811 nM. The Ratio in assay [3] was less than 0.1.

In the case of `CC(C)C(C)NC(=O)c1c(CN2CCN(C(C)C)CC2)c(-c2ccccc2)nc2ccccc12` (centres undefined), the inhibition constant Ki at Neuromedin-K receptor [1] was 454 nM; at Substance-K receptor [2] it was 9.2 nM. The Ratio in assay [3] stood at 0.02.

The values above are taken from ChEMBL document CHEMBL1134438, “Stepwise modulation of neurokinin-3 and neurokinin-2 receptor affinity and selectivity in quinoline tachykinin receptor antagonists” (J Med Chem, 2001).
